The values below come from ChEMBL document CHEMBL3232750, “Synthesis, structure-activity relationships, and in vitro antibacterial and antifungal activity evaluations of novel pyrazole carboxylic and dicarboxylic acid derivatives” (2014).

Test [1] relates to Staphylococcus aureus. The test can be described thus: Antibacterial activity against Staphylococcus aureus at 30 ug/disc at 37 degC after 24 hrs by agar well diffusion assay. It is filed as functional. The conditions noted are these: read-out: DIZ. Summed up:
(§1)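 Positive-control antibiotic disc on Nutrient Agar swabbed with 10^8 CFU/mL bacteria. Plates pre-incubated 2 h at 25 °C, then 24 h at 37 °C. Inhibition zone diameter measured in mm. Duplicate.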

Test [2] concerns Staphylococcus aureus. Nature of the test: Antibacterial activity against methicillin-resistant Staphylococcus aureus at 37 degC after 24 hrs by agar well diffusion assay. It is filed as functional. An outline of the steps: (§2)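 Bacteria kept on Nutrient Agar slants at 4 °C and subcultured before use. Suspensions of 10^8 CFU/mL were swabbed onto Nutrient Agar and the plates dried 40 min at 35 °C. Compounds were dissolved in DMSO starting at 2.5 mg/ml, serially diluted two-fold, and loaded into 6 mm wells. Plates were pre-incubated 2 h at 25 °C, then 24 h at 37 °C. Inhibition zones were read and the MIC taken as the lowest inhibiting concentration. Duplicates were run.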

Test [3] concerns Escherichia coli. Nature of the test: Antibacterial activity against Escherichia coli at 30 ug/disc at 37 degC after 24 hrs by agar well diffusion assay. It is filed as functional. The conditions noted are these: read-out: DIZ. An outline of the steps: as §1
Test [4] concerns Candida albicans. Nature of the test: Antifungal activity against Candida albicans at 25 degC after 48 hrs by agar well diffusion assay. It is filed as functional. Summed up:
(§3)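 Yeast suspensions of 10^7 CFU/mL were swabbed onto Sabouraud Dextrose Agar and dried about 40 min at 35 °C. Compounds were dissolved in DMSO (2.5 mg/ml initial) and diluted two-fold in DMSO, then loaded into 6 mm wells. Plates: 2 h pre-incubation at 25 °C, then 48 h at 25 °C. MIC read as the lowest concentration inhibiting growth around the well, in duplicate. The C. albicans clinical isolate came from a hospitalized patient at Eskisehir Osmangazi University hospital; the standard strain came from a culture collection.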

Test [5] has as its system Staphylococcus aureus. Nature of the test: Antibacterial activity against Staphylococcus aureus at 37 degC after 24 hrs by agar well diffusion assay. Type of test: functional. Summed up: (§4)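 Compounds dissolved in DMSO at 2.5 mg/ml initial concentration, then serially diluted two-fold in DMSO. Nutrient Agar plates were swabbed with 10^8 CFU/mL bacteria and dried about 40 min at 35 °C. Solution was placed in 6 mm wells, then 2 h pre-incubation at 25 °C and 24 h at 37 °C. MIC is the lowest concentration giving a growth-inhibition zone around the well. Duplicate.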

In test [6] the test system is Pseudomonas aeruginosa. Nature of the test: Antibacterial activity against Pseudomonas aeruginosa at 37 degC after 24 hrs by agar well diffusion assay. Type of test: functional, organism-based. Summed up:
as §4

In test [7] the test system is Candida tropicalis. The test can be described thus: Antifungal activity against Candida tropicalis at 25 degC after 48 hrs by agar well diffusion assay. It is filed as functional. Summed up: as §3
For test [8], the system named is Nakaseomyces glabratus. The test can be described thus: Antifungal activity against Candida glabrata at 25 degC after 48 hrs by agar well diffusion assay. Type of test: functional. An outline of the steps:
as §3

Test [9] relates to Candida albicans. Nature of the test: Antifungal activity against Candida albicans ESOGU at 25 degC after 48 hrs by agar well diffusion assay. It is filed as functional. Summed up:
as §3

Test [10] relates to Escherichia coli. Nature of the test: Antibacterial activity against Escherichia coli at 37 degC after 24 hrs by agar well diffusion assay. It is filed as functional, organism-based. Summed up: as §4
In test [11] the test system is Candida parapsilosis. The test can be described thus: Antifungal activity against Candida parapsilosis at 25 degC after 48 hrs by agar well diffusion assay. Type of test: functional. An outline of the steps: as §3
The test system of test [12] is Enterococcus. Nature of the test: Antibacterial activity against vancomycin-resistant Enterococcus species at 37 degC after 24 hrs by agar well diffusion assay. It is filed as functional, organism-based. An outline of the steps:
as §2

The test system of test [13] is Candida parapsilosis. Nature of the test: Antifungal activity against Candida parapsilosis at 100 U/disc at 25 degC after 48 hrs by agar well diffusion assay. Type of test: functional, organism-based. An outline of the steps: (§5)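 Yeasts kept on Sabouraud Dextrose Agar slants at 4 °C and subcultured before use. Suspensions of 10^7 CFU/mL were swabbed onto Sabouraud Dextrose Agar and the plates dried 40 min at 35 °C. The nystatin positive-control disc carried 100 U. Plates were pre-incubated 2 h at 25 °C, then incubated 48 h at 25 °C. The growth-inhibition zone diameter was measured in mm, in duplicate.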

In test [14] the test system is Candida tropicalis. The test can be described thus: Antifungal activity against Candida tropicalis at 100 U/disc at 25 degC after 48 hrs by agar well diffusion assay. It is filed as functional, organism-based. An outline of the steps:
as §5

The subject of test [15] is Nakaseomyces glabratus. Nature of the test: Antifungal activity against Candida glabrata at 100 U/disc at 25 degC after 48 hrs by agar well diffusion assay. Type of test: functional, organism-based. An outline of the steps:
as §5

Values after ≈ are worked out from the molar mass of the structure shown. Active and inactive are the calls of the source. No cut-off for these calls is given here.

Consider `CO/N=C(\C(=O)N[C@@H]1C(=O)N2C(C(=O)O)=C(COC(C)=O)CS[C@H]12)c1csc(N)n1` [CEFOTAXIME], for which the zone of inhibition at 30 µg/disc in test [1] was 35 mm; in [3], 45 mm. In test [2], the outcome was inactive.
For `O=C(Nc1ccccc1F)c1nn(-c2cccc([N+](=O)[O-])c2)c(-c2ccccc2)c1C(=O)Nc1ccccc1F`, it took 25 mg/L (≈ 46.3 µM) to inhibit growth in test [4] (MIC). In addition, the result in [5], in [6], in [2], in test [7], in test [8] and in test [9] was inactive. Also, the outcome in test [10], in [11] and in test [12] was inactive.
Consider `CNC(=O)NC(=O)c1nn(-c2cccc([N+](=O)[O-])c2)c(-c2ccccc2)c1C(=O)NC(=O)NC`, for which the MIC in [4] is 25 mg/L (≈ 53.7 µM); in test [5], 50 mg/L (≈ 107 µM); in [2] it was 50 mg/L (≈ 107 µM); in test [9], 25 mg/L (≈ 53.7 µM). Also, the outcome in [6], in [7], in test [8], in test [10], in test [11] and in test [12] was inactive.
Turning to `CCOC(=O)c1c(C(=O)Nc2cccc(C(F)(F)F)c2)nn(-c2cccc([N+](=O)[O-])c2)c1-c1ccccc1`, the minimum inhibitory concentration (MIC) stood at 25 mg/L (≈ 47.7 µM) in test [4], 50 mg/L (≈ 95.3 µM) in [7] and 50 mg/L (≈ 95.3 µM) in [9]. In addition, the result in test [5], in [6], in test [2], in [8], in [10] and in test [11] was inactive. Further, the result in test [12] was inactive.
In the case of `O=C(Nc1cccc(F)c1)c1nn(-c2cccc([N+](=O)[O-])c2)c(-c2ccccc2)c1C(=O)Nc1cccc(F)c1`, the MIC in test [4] was 50 mg/L (≈ 92.7 µM). In addition, the outcome in test [5], in test [6], in [2], in [7], in test [8] and in [9] was inactive. The result in test [10], in test [11] and in [12] was inactive.
In the case of `CCNC(=O)NC(=O)c1nn(-c2cccc([N+](=O)[O-])c2)c(-c2ccccc2)c1C(=O)NC(=O)NCC`, the MIC in test [4] and in [9] was 25 mg/L (≈ 50.7 µM) throughout. For the same molecule, the outcome in [5], in test [6], in [2], in test [7], in test [8] and in test [10] was inactive. The result in [11] and in test [12] was inactive.
On to `CCOC(=O)c1c(C(=O)Nc2cccc(F)c2)nn(-c2cccc([N+](=O)[O-])c2)c1-c1ccccc1`, for which the MIC turned out to be 25 mg/L (≈ 52.7 µM) in [4] and 50 mg/L (≈ 105 µM) in [9]. Moreover, the outcome in test [5], in test [6], in test [2], in test [7], in test [8] and in [10] was inactive. Further, the outcome in [11] and in test [12] was inactive.
As to `CCOC(=O)c1c(C(=O)Nc2ccccc2C(F)(F)F)nn(-c2cccc([N+](=O)[O-])c2)c1-c1ccccc1`, the MIC in test [4] and in [9] was 50 mg/L (≈ 95.3 µM) in each case. Also, the outcome in [5], in test [6], in [2], in [7], in test [8] and in test [10] was inactive. Besides, the result in test [11] and in test [12] was inactive.
`CCOC(=O)c1c(C(=O)Nc2ccc(F)cc2)nn(-c2cccc([N+](=O)[O-])c2)c1-c1ccccc1`: the MIC in test [4] and in [9] was 50 mg/L (≈ 105 µM) in each case. In addition, the outcome in test [5], in test [6], in test [2], in [7], in test [8] and in test [10] was inactive. For the same molecule, the outcome in [11] and in [12] was inactive.
As to NYSTATIN, the figures for the inhibition zone (IZ) in [13], in [14] and in [15] were 19 mm, 19 mm and 24 mm, respectively.
